Laboratory results from ChEMBL document CHEMBL1151466 (Antimicrob Agents Chemother, 2008).
Each block holds one compound with its values, some of them ahead of it.

What was measured:
[1] = Elimination half life in Paua New Guinean children with uncomplicated malaria at 20 mg/kg daily for 3 days; assay type: ADME, organism-based; parameters: dose 20 mg/kg; details: human, in vivo, read-out: beta t1/2 (converted)
Summary of the method: (§1)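 Children aged 5–10 y with uncomplicated malaria were given oral DHA-PQ at PQ phosphate 20 mg/kg (11.5 mg base/kg) daily at 0, 24 and 48 h, swallowed with water, without fasting. Sampling was serial to day 42. Heparin plasma was stored at −80°C, extracted with hexane-isoamyl alcohol, and assayed by HPLC with UV detection at 340 nm. Parameters came from a two-compartment model with 1/y2 weighting.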

Homo sapiens [2] = test: Tlag in Paua New Guinean children with uncomplicated malaria at 20 mg/kg daily for 3 days; assay type: ADME, organism-based; parameters: dose 20 mg/kg; details: in vivo, 72 h; summary of the method: as §1
[3] = Volume of distribution at steady state with respect to bioavailability in Paua New Guinean children with uncomplicated malaria at 20 mg/kg daily for 3 days; assay type: ADME, organism-based; details: human, in vivo, read-out: Vc/F; summary of the method: as §1
[4] = Apparent clearance with respect to bioavailability in Paua New Guinean children with uncomplicated malaria at 20 mg/kg daily for 3 days; assay type: ADME, organism-based; details: human, in vivo; summary of the method: as §1
[5] = AUC (0 to 42 days) in Paua New Guinean children with uncomplicated malaria at 20 mg/kg daily for 3 days; assay type: ADME, organism-based; parameters: time < 1008 hr, dose 20 mg/kg; details: human, plasma; summary of the method: as §1
[6] = AUC (0 to infinity) in Paua New Guinean children with uncomplicated malaria at 20 mg/kg daily for 3 days; assay type: ADME, organism-based; parameters: time infinity, dose 20 mg/kg; details: human, plasma; summary of the method: as §1
[7] = Elimination half life in Cambodian children with malaria; assay type: ADME, organism-based; details: human, in vivo; read-out: beta t1/2 (converted)
[8] = Volume of distribution at steady state with respect to bioavailability in Cambodian children with malaria; assay type: ADME, organism-based; details: human, in vivo; read-out: Vc/F
Homo sapiens [9] = organism: Homo sapiens; test: Volume of distribution at steady state with respect to bioavailability in human after fat meal using non-compartmental analysis; assay type: ADME, organism-based; details: in vivo
[10] = Apparent clearance with respect to bioavailability in human after fasting using non-compartmental analysis; assay type: ADME, organism-based; details: in vivo
[11] = Apparent clearance with respect to bioavailability in human after fat meal using non-compartmental analysis; assay type: ADME, organism-based; details: in vivo
[12] = Apparent clearance with respect to bioavailability in Vietnamese human; assay type: ADME, organism-based; details: in vivo
[13] = Volume of distribution at steady state with respect to bioavailability in Vietnamese human; assay type: ADME, organism-based; details: in vivo, read-out: Vc/F
Plasmodium falciparum [14] = test: Antiplasmodial activity against chloroquine-sensitive Plasmodium falciparum; assay type: functional, organism-based
Plasmodium falciparum [15] = test: Antiplasmodial activity against chloroquine-resistant Plasmodium falciparum; assay type: functional, organism-based
[16] = Elimination half life in Paua New Guinean children with uncomplicated malaria at 10 mg/kg daily for 3 days; assay type: ADME, organism-based; parameters: dose 10 mg/kg; details: human, in vivo, read-out: beta t1/2 (converted)
Summary of the method: (§2)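 Children aged 5–10 y with uncomplicated malaria took oral CQ at 10 mg base/kg daily at 0, 24 and 48 h, with single-dose SP given alongside the first dose, without fasting. Heparin plasma was sampled serially to day 42, stored at −80°C, extracted with t-butyl methyl ether, and measured by HPLC-UV at 340 nm. Two-compartment model fitting used 1/y2 weighting.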

Homo sapiens [17] = test: Tlag in Paua New Guinean children with uncomplicated malaria at 10 mg/kg daily for 3 days; assay type: ADME, organism-based; parameters: dose 10 mg/kg; details: in vivo, 72 h; summary of the method: as §2
[18] = Volume of distribution at steady state with respect to bioavailability in Paua New Guinean children with uncomplicated malaria at 10 mg/kg daily for 3 days; assay type: ADME, organism-based; details: human, in vivo, read-out: Vc/F; summary of the method: as §2
[19] = AUC (0 to 42 days) in Paua New Guinean children with uncomplicated malaria at 10 mg/kg daily for 3 days; assay type: ADME, organism-based; parameters: time < 1008 hr, dose 10 mg/kg; details: human, plasma; summary of the method: as §2
Homo sapiens [20] = test: AUC (0 to infinity) in Paua New Guinean children with uncomplicated malaria at 10 mg/kg daily for 3 days; assay type: ADME, organism-based, Plasma; parameters: time infinity, dose 10 mg/kg; details: in vivo, 72 h; summary of the method: as §2
[21] = Apparent clearance with respect to bioavailability in human with malaria; assay type: ADME, organism-based; details: in vivo
[22] = Apparent clearance with respect to bioavailability in human; assay type: ADME, organism-based; details: in vivo
[23] = Elimination half life in Paua New Guinean children with uncomplicated malaria; assay type: ADME, organism-based; details: human, in vivo; read-out: beta t1/2 (converted)
[24] = AUC (0 to 42 days) in Paua New Guinean children with uncomplicated malaria; assay type: ADME, organism-based; parameters: time < 1008 hr; details: human, plasma
[25] = AUC (0 to infinity) in Paua New Guinean children with uncomplicated malaria; assay type: ADME, organism-based; parameters: time infinity; details: human, plasma

Compound: Clc1ccc2c(N3CCN(CCCN4CCN(c5ccnc6cc(Cl)ccc56)CC4)CC3)ccnc2c1 [PIPERAQUINE]
half-life [1]: 17.2 days
Tlag (Homo sapiens [2]): 0.89 h
Vd/F [3]: 431 L/kg
CL/F [4]: 14.2 mL/min/kg
AUC at 1008 h [5]: 76.4 µM·h
AUC(0-inf) [6]: 87.4 µM·h
half-life [7]: 13.5 days
Vd/F [8]: 614 L/kg
Vc/F (Homo sapiens [9]): 365 L/kg
CL/F [10]: 19 mL/min/kg
CL/F [11]: 10 mL/min/kg
CL/F [12]: 16.2 mL/min/kg
Vd/F [13]: 103 L/kg
IC50 (Plasmodium falciparum [14]): 0.0355 µM
IC50 (Plasmodium falciparum [15]): 0.0407 µM

half-life [16]: 9.71 days
Tlag (Homo sapiens [17]): 0.55 h
Vd/F [18]: 154 L/kg
AUC at 1008 h [19]: 117 µM·h
AUC (Homo sapiens [20]): 122.5 µM·h
CL/F [21]: 2.17 mL/min/kg
CL/F [22]: 2.17 mL/min/kg
Compound: CCN(CC)CCCC(C)Nc1ccnc2cc(Cl)ccc12 (configuration not stated) [CHLOROQUINE]

Compound: CCNCCCC(C)Nc1ccnc2cc(Cl)ccc12 (configuration not stated) [DESETHYLCHLOROQUINE]
half-life [23]: 12.1 days
AUC(0-t) at 1008 h [24]: 83.6 µM·h
AUC(0-inf) [25]: 98.5 µM·h
IC50 (Plasmodium falciparum [14]): 0.0178 µM
IC50 (Plasmodium falciparum [15]): 0.0374 µM
